This passage reports Ratio and MIC results from ChEMBL document CHEMBL1152985, “Contributions of the combined effects of topoisomerase mutations toward fluoroquinolone resistance in Escherichia coli” (2007).

In test [1] the test system is Escherichia coli. The experiment in a line: Antibacterial activity against Escherichia coli 1596 containing gyrA L83 and parC I80, G84 mutants assessed as increase in MIC by Etest relative to MIC for Escherichia coli 1608 containing gyrA mutant. It is filed as functional. In a few lines: (§1)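 Defined isogenic E. coli strains in a C600 background (parent 1609); mutations introduced by λ Red recombineering with temperature-sensitive pSIM5, overnight recovery after electroporation, plasmid cured at 37°C. Fluoroquinolone MICs were read by Etest per the manufacturer's instructions. MICs above the Etest limit were measured by broth macrodilution per CLSI guidelines. Results are expressed as fold change in MIC relative to the comparator strain.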

In test [2] the test system is Escherichia coli. The experiment in a line: Antibacterial activity against Escherichia coli 1608 containing gyrA L83, Y87 mutants assessed as increase in MIC by Etest relative to MIC for wild type Escherichia coli 1609.
Test [3] deals with Escherichia coli. The test is described as follows: Antibacterial activity against Escherichia coli SKM9 containing gyrA L83, Y87 and parC L80 mutants assessed as increase in MIC by Etest relative to MIC for Escherichia coli 1596 containing gyrA L83 and parC L80 mutants.
The subject of test [4] is Escherichia coli. The experiment in a line: Antibacterial activity against Escherichia coli SKM18 containing gyrA L83, Y87 and parC I80, G84 mutants assessed as increase in MIC by Etest relative to MIC for Escherichia coli SKM9 containing gyrA L83, Y87 and parC L80 mutants.
Test [5] has as its system Escherichia coli. The experiment in a line: Antibacterial activity against Escherichia coli 1596 containing parC K84 mutant assessed as decrease in MIC by Etest relative to MIC for Escherichia coli 1608 containing gyrA mutant. Type of test: functional. In a few lines:
as §1

The test system of test [6] is Escherichia coli. The experiment in a line: Antibacterial activity against Escherichia coli 1608 containing gyrA L83 mutant assessed as increase in MIC by Etest relative to MIC for wild type Escherichia coli 1609. It is filed as functional. An outline of the steps:
as §1

Consider `COc1c(N2CCNC(C)C2)c(F)cc2c(=O)c(C(=O)O)cn(C3CC3)c12` (configuration not stated) [GATIFLOXACIN], for which the Ratio in test [1] is reported as 1; in test [2], 5; in test [3] it was 9; in test [4], 2.

For `CO/N=C1\CN(c2nc3c(cc2F)c(=O)c(C(=O)O)cn3C2CC2)CC1CN` (configuration not stated) [GEMIFLOXACIN], the Ratio in test [1] is reported as 1; in test [2], 5; in test [3], 9. For the same compound, the MIC in test [5] is 0.007 µg/mL.

`Cc1c(F)c(N2CCNC(C)C2)cc2c1c(=O)c(C(=O)O)cn2C1CC1` (configuration not stated) [GREPAFLOXACIN]: in test [5], the MIC was found to be 0.014 µg/mL.

Turning to `C[C@H]1COc2c(N3CCN(C)CC3)c(F)cc3c(=O)c(C(=O)O)cn1c23.C[C@H]1COc2c(N3CCN(C)CC3)c(F)cc3c(=O)c(C(=O)O)cn1c23.O` [LEVOFLOXACIN], the Ratio is reported as 1 in test [1], 5 in test [2] and 9 in test [3].

Take `COc1c(N2C[C@@H]3CCCN[C@@H]3C2)c(F)cc2c(=O)c(C(=O)O)cn(C3CC3)c12` [MOXIFLOXACIN]: the Ratio in test [1] is 1; in test [6], 1; in test [2] it was 5; in test [3], 9; in test [4] it was 10. Moreover, the MIC in test [5] came out at 0.028 µg/mL.

As to `CCn1cc(C(=O)O)c(=O)c2cc(F)c(N3CCNCC3)cc21` [NORFLOXACIN], the values for the Ratio in test [1], in test [2] and in test [3] were 5, 5 and 9, respectively.

In the case of `C[C@@H]1CN(c2c(F)c(N)c3c(=O)c(C(=O)O)cn(C4CC4)c3c2F)C[C@H](C)N1` [SPARFLOXACIN], the MIC in test [5] turned out to be 0.008 µg/mL.

One may read the MIC as the lowest concentration found to suppress growth.
